Assay results reported in ChEMBL document CHEMBL1151829, “Molluscicidal Phloroglucinols from the Fern Elaphoglossum piloselloides” (2009).

What was measured:
Assay type in all cases: functional
Biomphalaria peregrina [1] = experiment: Molluscicidal activity against Biomphalaria peregrina after 24 hrs; conditions: for LC50: Biomphalaria peregrina, 24 h, read-out: LD50 (the source's name)
Summary of the method: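 Adult snails (seven per concentration, triplicate) exposed 24 h to test solutions in water with MeOH ≤5% v/v, per the WHO protocol. Snails were then washed and held 24 h in dechlorinated tap water with lettuce leaves before mortality was scored. Solvent-only negative control; 10 ppm CuSO₄ positive control.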

Biomphalaria peregrina [2] = experiment: Molluscicidal activity against Biomphalaria peregrina assessed as mortality at 1 ppm after 24 hrs
Summary of the method: (§1)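 WHO protocol on adult snails, seven per beaker, each concentration in triplicate. Test solutions in water with MeOH ≤5% v/v; same-volume solvent controls. After 24 h exposure, snails were rinsed in dechlorinated tap water and kept 24 h to recover in dechlorinated tap water with lettuce leaves. Percent mortality was then recorded at the stated ppm.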

Biomphalaria peregrina [3] = experiment: Molluscicidal activity against Biomphalaria peregrina assessed as mortality at 5 ppm after 24 hrs; summary of the method: as §1
Biomphalaria peregrina [4] = experiment: Molluscicidal activity against Biomphalaria peregrina assessed as mortality at 20 ppm after 24 hrs; summary of the method: as §1
Biomphalaria peregrina [5] = experiment: Molluscicidal activity against Biomphalaria peregrina assessed as mortality at 40 ppm after 24 hrs; summary of the method: as §1
Biomphalaria peregrina [6] = experiment: Molluscicidal activity against Biomphalaria peregrina assessed as mortality at 10 ppm after 24 hrs; summary of the method: as §1
Biomphalaria peregrina [7] = experiment: Molluscicidal activity against Biomphalaria peregrina assessed as mortality at 0.5 ppm after 24 hrs; summary of the method: as §1
Biomphalaria pfeifferi = experiment: Molluscicidal activity against Biomphalaria pfeifferi; conditions: read-out: LD50 (the source's name)
Oncomelania hupensis = experiment: Molluscicidal activity against Oncomelania hupensis; conditions: read-out: LD50 (the source's name)
Biomphalaria alexandrina = experiment: Molluscicidal activity against Biomphalaria alexandrina; conditions: read-out: LD50 (the source's name)

Row | SMILES | LD90 (Biomphalaria peregrina [1]) | LC50 (Biomphalaria peregrina [1]) | Activity (Biomphalaria peregrina [2]) | Activity (Biomphalaria peregrina [3]) | Activity (Biomphalaria peregrina [4]) | Activity (Biomphalaria peregrina [5]) | Activity (Biomphalaria peregrina [6]) | Activity (Biomphalaria peregrina [7]) | LD100 (Biomphalaria peregrina [1]) | LC50 (Biomphalaria pfeifferi) | LC50 (Oncomelania hupensis) | LC50 (Biomphalaria alexandrina)
1 | CC/C=C(\OC(C)=O)C1=C(OC(C)=O)C(C)(CC=C(C)C)C(OC(C)=O)=C(Cc2c(OC)cc(OC(C)=O)c(C(=O)CCCCC)c2OC(C)=O)C1=O (stereo unspecified) | 58.4 µM | 40.6 µM | 0% | 0% | 24% | 81% | 0% |  |  |  |  | 
2 | CCCC(=O)C1=C(O)C(C)(CC=C(C)C)C(O)=C(Cc2c(OC)cc(O)c(C(=O)CCC)c2O)C1=O (stereo unspecified) | 9 µM | 5.8 µM | 10% | 95% |  |  |  | 0% |  |  |  | 
3 | CCCCCC(=O)c1c(O)cc(OC)c(CC2=C(O)C(C)(CC=C(C)C)C(O)=C(C(=O)CCC)C2=O)c1O (stereo unspecified) | 2.6 µM | 1.8 µM | 57% | 100% |  |  |  | 10% | <=5 ppm |  |  | 
4 | CC/C=C(\OC(C)=O)C1=C(OC(C)=O)C(C)(CC=C(C)C)C(OC(C)=O)=C(Cc2c(OC)cc(OC(C)=O)c(C(=O)CCC)c2OC(C)=O)C1=O (stereo unspecified) | 20.7 µM | 14.9 µM | 0% | 5% |  |  | 43% |  |  |  |  | 
5 | O=C(Nc1ccc([N+](=O)[O-])cc1Cl)c1cc(Cl)ccc1O [NICLOSAMIDE] |  |  |  |  |  |  |  |  |  | ≤ 0.5 µg/mL | ≤ 0.5 µg/mL | ≤ 0.5 µg/mL
